Bioassay records (PubChem BioAssay)
Most compounds without a hit are left out; they make up all but 27% or so of the library.
CYP2C9 inhib: human CYP2C9 inhibition. P11712. CYP2C9 Supersomes, luciferin-H conversion, luminescence. hit rate 20% among 96,000. inhibition, % at 5 µM;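 active = blocking of liver enzyme CYP2C9 beyond about 50% at 5 µM, limit read from the data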
Target sequence (P11712 whole entry, looked up): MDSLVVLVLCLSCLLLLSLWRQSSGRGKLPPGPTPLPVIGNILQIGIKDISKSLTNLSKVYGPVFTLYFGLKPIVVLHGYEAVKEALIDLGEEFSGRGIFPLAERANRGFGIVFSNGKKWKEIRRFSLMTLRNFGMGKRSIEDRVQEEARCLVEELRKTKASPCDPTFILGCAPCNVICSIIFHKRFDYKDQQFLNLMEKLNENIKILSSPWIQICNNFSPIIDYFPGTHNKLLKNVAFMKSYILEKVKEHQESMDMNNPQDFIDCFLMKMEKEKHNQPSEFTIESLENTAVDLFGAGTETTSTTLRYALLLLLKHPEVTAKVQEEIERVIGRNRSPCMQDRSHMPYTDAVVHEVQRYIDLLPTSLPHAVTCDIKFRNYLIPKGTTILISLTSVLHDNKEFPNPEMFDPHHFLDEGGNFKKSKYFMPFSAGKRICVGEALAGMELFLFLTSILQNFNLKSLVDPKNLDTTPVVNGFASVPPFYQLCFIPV
CYP2C9 activ: CYP2C9 (human) activation; hit rate 1.4% among 96,000; P11712; activation factor at 5 µM; recombinant CYP2C9, luciferin-H conversion, luminescence; stronger effect = higher value; factor 1 = untreated enzyme, 0 = blocked; AID 1024;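 active = activation factor of 2 or more for CYP2C9 at a 5 µM dose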
CYP2C19 inhib: inhibitors of human CYP2C19 | inhibition, % at 5 µM | CYP2C19 Supersomes, luciferin-H EGE luminescence, 30 min | P33261 | hit rate 21% among 96,000;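 active = CYP2C19 inhibition above a set limit at 5 µM in the primary screen, cut at about 50% in these data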
Rev-RRE block: disrupts HIV-1 Rev binding to RRE RNA. inhibition, % at 8 µM. AID 704. Rev peptide-RRE RNA binding, FRET. hit rate 0.79% among 97,000. P05866;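 active = inhibition above the screen-wide mean plus 3 SD, cut at about 35% in these data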
Target sequence (P05866 whole entry, looked up): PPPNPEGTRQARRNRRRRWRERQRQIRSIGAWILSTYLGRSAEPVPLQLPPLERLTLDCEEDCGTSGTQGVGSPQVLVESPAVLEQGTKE
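Test system: Cy5-tagged RRE RNA duplex with fluorescein-tagged Rev peptide | Read-out: % inhibition of FRET ratio versus controls | Probe or stimulus: Labelled Rev peptide | Incubation: 5 min RNA-compound premix plus 15 min binding step, 25 °C | Technique: FRET fluorescence readout | Benchmarks: DMSO low control, neomycin B high control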
CYP2C19 act: increases human CYP2C19 enzyme activity; recombinant CYP2C19, luciferin-H EGE luminescence; stronger effect = higher value; 0 = fully inhibited enzyme, 1 = untreated enzyme; 96,000 tested, under 10 active; activation factor at 5 µM; P33261;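 active = activation factor of at least 2 at 5 µM in the primary screen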
Cav32 inh: human Cav3.2 channel inhibition, primary screen | Cav3.2-expressing cells, Fluo-4 calcium fluorescence FDSS; stronger effect = lower value | B-score at 10 µM | hit rate 4% among 100,000;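 active = single-dose well whose peak fluorescence ratio is a statistical outlier from its plate by either plate-standardised score or position-corrected B-score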
Of the large screens only hits and unclear results are named; the others gave an inactive call; [ ] = dose if it differs, or a comment.

Cc1ccc(Oc2nc(-c3ccccc3)ncc2S(=O)(=O)c2ccc(C)cc2)cc1	none
CC(C)(C)NS(=O)(=O)c1ccc(-c2csnn2)s1	CYP2C19 inhib 93
O=C1c2ccccc2C(=O)N1CC1c2ccccc2CCN1S(=O)(=O)c1cnc[nH]1 (configuration not stated)	CYP2C9 inhib 97.2, CYP2C19 inhib 78.4 (no result: Rev-RRE block)
N#CC(c1cccc(Cl)c1)c1ncc(C(F)(F)F)cc1Cl (configuration not stated)	CYP2C19 inhib 89
Cc1ccc(C(=O)Nc2ccccc2C(=O)N2CC3(C)CC2CC(C)(C)C3)cc1 (configuration not stated)	Cav32 inh -5.9
COc1ccc(OC)c(C2CC(=O)c3c([nH]c(C(=O)OCC4CCCO4)c3C)C2)c1 (configuration not stated)	CYP2C9 inhib 66
CCN(CC)S(=O)(=O)c1ccc(NC(=O)C(OC)c2ccccc2)cc1 (configuration not stated)	CYP2C9 inhib 55
CCS(=O)(=O)C(=C(Nc1ccc(OC)cc1)Nc1ccc(OC)cc1)S(=O)(=O)CC	none
Cc1ccc(O)c(C(=O)c2coc(=N)c(C(=O)NC(C)C)c2)c1	none
CC1CCc2nc(NCCO)nc(C(F)(F)F)c2C1 (configuration not stated)	none
O=C1NCN(c2ccccc2)C12CCN(CCCC(c1ccc(F)cc1)c1ccc(F)cc1)CC2	none (no result: CYP2C9 inhib, CYP2C9 activ, CYP2C19 inhib, Rev-RRE block, CYP2C19 act)
O=C(c1cccc(COc2cccc3ccccc23)c1)N1CCCC1	none (no result: CYP2C9 inhib, CYP2C9 activ, CYP2C19 inhib, CYP2C19 act)
Cc1cc(N2CCCC2)ccc1/C=N/n1cnnc1	CYP2C9 inhib 86.1, CYP2C19 inhib 99.0
Cc1nn(-c2ccc(Cl)cc2)c2[nH]c(=O)c(CNCc3ccc4c(c3)OCO4)cc12	CYP2C9 inhib 56, CYP2C19 inhib 65
CCn1c(SCc2ccc(Cl)cc2)nnc1-c1ccccc1	none (no result: CYP2C9 inhib, CYP2C9 activ, CYP2C19 inhib, CYP2C19 act)
COC(C[C@@H](O)CC(=O)COCc1ccccc1)OC	none (no result: CYP2C9 inhib, CYP2C9 activ, CYP2C19 inhib, Rev-RRE block, CYP2C19 act)
COCCn1c(=O)c2c3c(sc2n(CC(N)=O)c1=O)CCCC3	none (no result: CYP2C9 inhib, CYP2C9 activ, CYP2C19 inhib, CYP2C19 act, Cav32 inh)
O=C(CN1CCN(Cc2ccccc2)CC1)Nc1cccc(C(F)(F)F)c1	CYP2C9 inhib 51, CYP2C19 inhib 55, Cav32 inh -6.6
CCN1CCN(S(=O)(=O)c2cc(C)c(OC)cc2C)CC1	none
COc1cc(NC(=O)c2ccco2)ccc1NC(=O)c1ccccc1Cl	CYP2C9 inhib 71.6, CYP2C19 inhib 51.2
O=C(Nc1ccccc1)c1ccc(Br)o1	none (no result: CYP2C9 inhib, CYP2C9 activ, CYP2C19 inhib, Rev-RRE block, CYP2C19 act)
CCC(=O)n1nc(-c2cccnc2)nc1NCc1ccc(OC)cc1	CYP2C9 inhib 61, CYP2C19 inhib 73
O=C(Nc1ccc2c(c1)OCCO2)c1ccc(CN2CCOCC2)cc1	none
Cc1nc2ccccc2c(=O)n1NCc1cccs1	CYP2C19 inhib 75
O=C1CC(SCCc2nc3ccccc3[nH]2)C(=O)N1c1ccc(Cl)cc1 (configuration not stated)	Cav32 inh -6.55
COc1ccccc1C1CC(=O)NC(C)=C1C(=O)OCC1CCCO1 (configuration not stated)	none (no result: Cav32 inh)
CC1=C([N+](=O)[O-])C(c2cccc(Br)c2)C2=C(N1)c1ccccc1C2=O (configuration not stated)	CYP2C9 inhib 98, CYP2C19 inhib 88
CCc1nc2sc3c(c2c(=O)n1NC(=O)CCl)CCCC3	CYP2C9 inhib 76
CN(C)CCCNc1ncnc2c1cnn2-c1ccccc1	none
COc1ccc(OC)c(Nc2nc(N)nc(CSc3nnc(-c4ccncc4)o3)n2)c1	none (no result: Cav32 inh)
Cc1c(C(=O)NCc2ccc3c(c2)OCO3)oc2ccc(S(=O)(=O)N3CCCCC3)cc12	CYP2C9 inhib 59
Cc1ccc(OCCOCCn2ccnc2)c(Br)c1	CYP2C9 inhib 87, CYP2C19 inhib 99
Clc1ccccc1-c1nc2ccccc2c2nncn12	CYP2C19 inhib 62
Cc1nn(-c2ccccc2)c(C)c1NC(=O)COc1ccc2ccccc2c1	CYP2C19 inhib 74
COc1cc(OC)cc(C(=O)N2CCN(C3CCN(Cc4ccccc4)CC3)CC2)c1	none
CCn1c(O)c(C=Nc2ccccc2)n(-c2ccccc2)c1=S	none
Cc1ccc(NC(=O)CSc2nnc(-c3ccccc3Br)o2)cc1C	CYP2C9 inhib 73, CYP2C19 inhib 51 (no result: Cav32 inh)
COc1ccc(OC)c(C2=NOC(C(=O)Nc3cc(C)nn3-c3ccccc3)C2)c1 (configuration not stated)	none (no result: Rev-RRE block)
CCOC(=O)c1c(C)nn(Cc2cccc(Cl)c2)c1N	CYP2C9 inhib 90
CCOc1ccc2nc(NCCNC(=O)CC)c(C#N)cc2c1	none
O=C(C1CCCN(S(=O)(=O)c2cccnc2)C1)N1CCN(c2ccccn2)CC1 (configuration not stated)	CYP2C9 inhib 63.1
NC(=O)c1cccc2c(=O)oc3ccccc3c12	none
NC(=O)c1ccccc1N/C=C/C(=O)c1ccco1	CYP2C19 inhib 60
Cc1ccc2cccc(Oc3cnccn3)c2n1	none
CCc1nc(C)cc(N)c1OCc1ccccc1	none
CNc1nc(Nc2ccc(C(C)=O)cc2)nc(OC(C(F)(F)F)C(F)(F)F)n1	none
COc1cc(C(=O)Oc2c(CN3CCOCC3)cc(Cl)c3cccnc23)cc(OC)c1OC	CYP2C19 inhib 66.1 (no result: Cav32 inh)
CN1CC=C2C(C#N)=C(N)C(C#N)(C#N)[C@H](c3cccs3)[C@H]2C1	Rev-RRE block 58.0 (no result: CYP2C9 inhib, CYP2C9 activ, CYP2C19 inhib, CYP2C19 act)
C=CCn1c(C)cc(C(=O)CSc2nnc3c(Cl)cc(Cl)cn23)c1C	CYP2C19 inhib 78
O=C(c1cc2ccccc2o1)c1nc2c(n1O)CCCCC2	none
CSc1ccc(S(=O)(=O)Nc2ccc3c(c2)OCCO3)cc1	CYP2C19 inhib 68 (no result: Rev-RRE block)
Cc1ccc(OCCn2c(CCCO)nc3ccccc32)cc1	CYP2C19 inhib 59
O=C(CN1C(=O)c2ccccc2S1(=O)=O)Nc1ccc(S(=O)(=O)N2CCCC2)cc1	CYP2C9 inhib 92
CCOC(=O)c1cc2c(C)n(-c3ccc(OCC)cc3)c(C)c2ccc1=O	CYP2C19 inhib 63.5
Cn1cnnc1SCCn1c(N2CCCCC2)nc2c1c(=O)[nH]c(=O)n2C	none
COc1ccc(CN2CCOCC2)cc1	none
C=C(C)Cn1c(SCCN2CCOCC2)nc2c1c(=O)[nH]c(=O)n2C	none (no result: CYP2C9 inhib, CYP2C9 activ, CYP2C19 inhib, CYP2C19 act)
CCC1=C(OC(=O)N(CC)CC)N2C(=O)OC(=NCCc3c[nH]c4ccccc34)[C@]2(Cc2ccccc2)[C@H]2C1=CC[C@H]1C(=O)NC(=O)[C@H]12	none (no result: CYP2C9 inhib, CYP2C9 activ, CYP2C19 inhib, Rev-RRE block, CYP2C19 act)
Cn1nc(C(F)(F)F)c(/C=N/OC(=O)c2ccccc2)c1Sc1ccc(Cl)cc1	CYP2C9 inhib 89.0
